ABCB1 block = ABCB1 efflux pump inhibitors, primary screen, cell-based, multiplex, flow cytometry, ABCG2 counter-screen; CCRF-Adr cells, JC-1 efflux; inhibition, % at 6.6 µM; 190,000 tested, 0.067% active; in the data active means inhibition above about 40%;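 further: 0% = vehicle and 100% = reference inhibitor; higher value means more JC-1 retained so stronger ABCB1 efflux block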
MEKK3 PB1 HTS = modulators of MEKK3-MEK5 PB1 binding, primary screen, biochemical, wildtype MEKK3, multiplex bead flow cytometry, Alexa488-MEK5; Mitogen-activated protein kinase kinase kinase 3 (Homo sapiens), Q99759; bead-based flow cytometry, Alexa488-MEK5 binding to MEKK3; actives lie on both sides; 0 = blocked by unlabeled MEK5, 100 = vehicle; binding response (% of control), % at 10 µM; 290,000 tested, 1.4% active; AID 1529, 2009;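 active means binding response more than 3 SD above or below the average of its plate-row segment, actives on both sides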;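 further: Alexa488 bead fluorescence after subtracting the streptavidin-only scavenger bead signal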
Target sequence (Q99759 whole entry, looked up): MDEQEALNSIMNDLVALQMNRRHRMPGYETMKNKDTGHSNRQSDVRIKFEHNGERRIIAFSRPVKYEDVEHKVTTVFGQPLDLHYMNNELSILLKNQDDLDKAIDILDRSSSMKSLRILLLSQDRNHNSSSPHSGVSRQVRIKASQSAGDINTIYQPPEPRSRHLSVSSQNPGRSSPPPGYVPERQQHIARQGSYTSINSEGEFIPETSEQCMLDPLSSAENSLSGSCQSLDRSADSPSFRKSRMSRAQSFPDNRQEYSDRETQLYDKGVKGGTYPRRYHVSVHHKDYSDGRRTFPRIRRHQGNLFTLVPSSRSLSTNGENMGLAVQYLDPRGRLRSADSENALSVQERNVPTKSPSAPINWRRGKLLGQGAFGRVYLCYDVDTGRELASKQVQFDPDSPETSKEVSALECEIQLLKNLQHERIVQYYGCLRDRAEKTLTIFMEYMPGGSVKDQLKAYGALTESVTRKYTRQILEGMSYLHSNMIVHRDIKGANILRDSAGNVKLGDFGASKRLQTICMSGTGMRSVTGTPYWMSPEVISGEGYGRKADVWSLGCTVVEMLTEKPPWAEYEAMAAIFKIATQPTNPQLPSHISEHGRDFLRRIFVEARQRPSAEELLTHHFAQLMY
MEKK2wt PB1 HTS = modulators of MEK5 binding to wildtype MEKK2, primary screen, biochemical, multiplex bead flow cytometry, Alexa488-MEK5; Mitogen-activated protein kinase kinase kinase 2 (Homo sapiens), Q9Y2U5; Alexa488-MEK5 binding to MEKK2 WT; actives lie on both sides; binding response (% of control), % at 10 µM; 290,000 tested, 1.1% active; AID 1531, 2009; in the data active means binding response below about 67% or above about 130%
MEKK2 mut-MEK5 = MEK5 binding signal on mutant MEKK2 PB1, primary screen, biochemical, multiplex bead flow cytometry, Alexa488-MEK5. 290,000 tested, 0.35% active. Alexa488-MEK5 binding to MEKK2 mutant. percent response, % at 10 µM; in the data active means percent response above about 24%, passing the limit was not always enough
WT yeast gro inh = growth inhibition of WT strain, primary screen, mitochondrial fusion inhibitor project, WT and mutant strains, chemical genetic. mitochondrial fusion phenotypic screen. AID 1362, 2008. inhibition, % at 10 µM. 190,000 tested, 2.1% active; in the data active means inhibition above about 58%; tested in S. cerevisiae
ABCG2 inh = ABCG2 efflux pump inhibitors, primary screen, multiplex with ABCB1, IgMXP3 cells, flow cytometry; Broad substrate specificity ATP-binding cassette transporter ABCG2 (Homo sapiens), Q9UNQ0; JC-1 efflux; inhibition, % at 6.6 µM; 190,000 tested, 0.1% active; AID 1325, 2008;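 active means inhibition above 80%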;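 further: 0% = DMSO and 100% = nicardipine control wells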
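material = IgMXP3 (ABCG2) plus far-red-tagged CCRF-Adr (ABCB1) cells | amount = 3 million cells/mL, equal mix of both lines | also added = JC-1 transporter substrate | dosing = one concentration, 6.6 µM final | schedule = 10 min at 25 °C | measured by = flow cytometric JC-1 green MFI at 530 nm | read-out basis = percent efflux inhibition, scaled nicardipine 100% to DMSO 0%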
Numbers without * were called inactive; nt = no result given; [ ] = remark or other dose. A selection: hits, their analogues and other compounds. The true share with any hit is near 3.5%.

SMILES	ABCB1 block	MEKK3 PB1 HTS	MEKK2wt PB1 HTS	MEKK2 mut-MEK5	WT yeast gro inh	ABCG2 inh
CC1(C)CC2CC(C)(CN2/C=N/c2sc3c(c2C#N)CC(C)(C)NC3(C)C)C1 (configuration not stated)	nt	105	116	8	nt	nt
O=C(Nc1ccc(Cl)cc1)c1cncs1	nt	98	101	1	nt	nt
CC(C)c1nc(N2CCOCC2)c(C#N)c2c1CCCC2	1	102	100	-2	74*	2
CC1CCC/C(=N\NC(=S)NCc2ccccc2)C1 (configuration not stated)	0	90	95	-9	15	1
CC(=O)Nc1cc(C(F)(F)F)ccc1Oc1cccc(Br)c1	1	96	96	-4	8	3
Cc1nc2ccc(NC(=O)CSc3nnc(C)s3)cc2[nH]1	nt	101	98	-3	nt	nt
Cc1c(C(=O)N2CCOCC2)c(S(=O)(=O)N2CCN(c3ccc(Cl)cc3)CC2)c(C)n1C	nt	100	104	3	nt	nt
CC1CCc2nc(NC(=O)C3CC3)sc2C1 (configuration not stated)	0	96	97	-5	16	2
CCCc1ccc(-c2cc(C(=O)NC3=NCCS3)c3ccccc3n2)cc1	1	100	124	15	80*	29
CCCC[C@@H]1CNC(=S)N1CCc1cccc2ccccc12	1	108	109	10	75*	5
CN1CCC(N(C)C(=O)c2sc3cc(F)ccc3c2Cl)CC1	1	98	105	0	1	2
Cc1ccc(Cn2ccc(=O)c(OCc3c(Cl)cccc3Cl)c2C)cc1	2	106	112	12	77*	4
Cc1nn(Cc2ccccc2)c(Cl)c1C(=O)NCc1ccco1	2	106	105	1	2	11
CCC(C)c1ccc(NC(=S)NC(C)C2CCCO2)cc1 (configuration not stated)	-1	85	90	-9	66*	11
CCCNc1cc(=S)nc(N)[nH]1	nt	107	104	0	nt	nt
O=c1c2ccccc2cnn1-c1nc2ccccc2[nH]1	-2	100	101	-4	86*	3
CCOC(=O)c1[nH]c2ccc(OC)cc2c1NC(=O)C(C)N1CCC2(CC1)OCCO2 (configuration not stated)	1	95	94	-4	67*	5
COc1cc(/C=N/NC(=O)CC#N)ccc1Oc1nc(Cl)ncc1F	nt	106	107	2	nt	nt
C/C(CCC12CC3CC(CC(C3)C1)C2)=N\NC(N)=S	1	106	99	2	78*	4
CCOC(=O)c1c(NC(=O)CSc2ncnc3ccccc23)sc(C(C)=O)c1C	42*	98	93	-1	0	40
O=C(COc1c(Br)cc(Br)c2cccnc12)N1CCc2ccccc2C1	0	95	102	3	65*	0
Cc1sc2ncnc(SCc3ccc(C(=O)O)cc3)c2c1C	1	94	93	-5	1	14
O=C(NNC(=S)Nc1ccc(Cl)cc1Cl)c1ccc(N2CCOCC2)c([N+](=O)[O-])c1	nt	103	99	-1	-21	1
COc1ccc(CNC(=O)COC(=O)CCCOc2ccc(Cl)cc2Cl)cc1	0	123	108	0	-6	0
CCOC(=O)c1cnc2ccc(OCC)cc2c1N1CCN(c2ccccc2)CC1	2	95	106	-4	74*	7
SMILES	ABCB1 block	MEKK3 PB1 HTS	MEKK2wt PB1 HTS	MEKK2 mut-MEK5	WT yeast gro inh	ABCG2 inh
COc1ccc(C2C(C(=O)N3CCC(C(N)=O)CC3)CC(=O)N2c2ccc(OC)cc2)cc1 (configuration not stated)	0	96	92	-7	-16	-1
CC(=O)NNC(=O)c1sc(=S)n(C)c1C	nt	95	-5.0*	1	nt	nt
O=C(N/N=C/c1c[nH]c2ccccc12)C1CC1(c1ccccc1)c1ccccc1 (configuration not stated)	0	102	120	10	81*	-2
C=CCC(C(=O)OC)(C(=O)OC)c1ccc([N+](=O)[O-])cn1	0	nt	nt	nt	66*	3
O=C(Nc1ccccc1N1CCOCC1)c1cccc(F)c1	1	100	86	-10	76*	4
CCOC(=O)NCc1ccc2[nH]c(C)cc2c1	nt	92	87	1	14	nt
O=C(N/N=C/c1ccncc1)c1cccc(S(=O)(=O)Nc2ccc(Cl)cc2)c1	nt	88	91	4	nt	nt
CCOC(=O)N1C(=O)C2(CCCCC2)N(c2ccccc2Cl)C1=S	0	93	94	-2	77*	2
COC(=O)c1ccccc1NC(=O)C/C(C)=N/NC(=O)Cc1ccc(Cl)cc1	nt	6.0*[inhibitor]	12*[inhibitor]	-11	nt	nt
CN(C)CCCN(C(=O)c1ccc(S(=O)(=O)N2CCOCC2)cc1)c1nc2ccc(F)cc2s1	nt	92	106	-1	nt	nt
Cc1oc(-c2ccccc2F)nc1CN1CCC(C(=O)NCCC2=CCCCC2)CC1	1	104	124	9	98*	3
O=S(=O)(NCC1CCCO1)c1ccc(Cl)nc1 (configuration not stated)	nt	100	97	1	nt	nt
CCOCC(=O)Nc1cc(C(F)(F)F)ccc1Oc1cccc(Br)c1	1	110	109	9	66*	5
CCCCn1c(-c2ccc([N+](=O)[O-])cc2)n[nH]c1=S	1	109	112	6	8	8
CC(C)(C)c1ccc(OCCC(=O)NC2=NCCS2)cc1	0	111	109	6	76*	0
COc1ccc(NC(=O)CC2S/C(=N\c3nccs3)N(C)C2=O)cc1 (configuration not stated)	0	105	99	0	3	2
Cc1ccc(-c2nc(N)sc2-c2ccc(C)cc2)cc1	2	108	114	-2	80*	10
